Measured values from ChEMBL document CHEMBL1142492 (J Med Chem, 2008).

Legend:
[1] = target: Epidermal growth factor receptor (Homo sapiens) (UniProt P00533); test: Inhibition of EGFR at 3 uM
How it was run: (§1)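 Single-concentration kinase panel scoring: each value is the percentage of enzyme activity remaining relative to a DMSO-only control. An activity statistically indistinct from DMSO control was scored "no hit".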

[2] = target: Wee1-like protein kinase (Homo sapiens) (UniProt P30291); test: Inhibition of WEE1 at 3 uM
[3] = target: Cyclin-dependent kinase-like 2 (Homo sapiens) (UniProt Q92772); test: Inhibition of CDKL2 at 3 uM
[4] = target: Tyrosine-protein kinase receptor UFO (Homo sapiens) (UniProt P30530); test: Inhibition of AXL at 3 uM
Chain of Tyrosine-protein kinase receptor UFO (Homo sapiens) (P30530 whole entry): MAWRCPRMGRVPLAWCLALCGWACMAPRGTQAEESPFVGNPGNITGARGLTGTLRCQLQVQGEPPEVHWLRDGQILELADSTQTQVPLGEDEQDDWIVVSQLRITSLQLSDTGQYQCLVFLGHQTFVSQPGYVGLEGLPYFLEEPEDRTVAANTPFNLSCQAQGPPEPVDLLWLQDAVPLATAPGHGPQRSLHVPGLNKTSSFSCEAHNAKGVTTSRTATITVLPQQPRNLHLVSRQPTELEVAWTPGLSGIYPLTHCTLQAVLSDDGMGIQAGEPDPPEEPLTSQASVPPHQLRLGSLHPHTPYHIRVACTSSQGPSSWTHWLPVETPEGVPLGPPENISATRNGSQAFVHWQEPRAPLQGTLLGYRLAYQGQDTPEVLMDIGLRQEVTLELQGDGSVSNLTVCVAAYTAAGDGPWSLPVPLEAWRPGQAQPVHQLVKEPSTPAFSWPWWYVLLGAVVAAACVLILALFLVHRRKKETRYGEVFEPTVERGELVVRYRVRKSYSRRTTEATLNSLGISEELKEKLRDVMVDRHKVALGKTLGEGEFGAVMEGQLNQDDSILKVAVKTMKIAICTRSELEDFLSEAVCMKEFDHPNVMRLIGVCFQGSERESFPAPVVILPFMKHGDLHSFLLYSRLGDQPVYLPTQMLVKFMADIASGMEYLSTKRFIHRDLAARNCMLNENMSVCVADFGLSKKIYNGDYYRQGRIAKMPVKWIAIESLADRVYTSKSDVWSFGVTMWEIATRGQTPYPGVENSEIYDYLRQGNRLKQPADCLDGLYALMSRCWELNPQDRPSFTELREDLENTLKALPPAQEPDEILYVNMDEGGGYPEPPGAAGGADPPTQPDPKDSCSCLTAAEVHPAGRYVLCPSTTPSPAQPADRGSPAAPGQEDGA

[5] = target: Pro-epidermal growth factor (Homo sapiens) (UniProt P01133); test: Inhibition of human EGF at 3 uM
How it was run: (§2)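 Counter-screen binding/enzyme panel at single 3 μM, n=2; results as percent inhibition. Species per target as listed (rat NMDA, GABAA sites; human receptors, transporters; rabbit ACE).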

[6] = target: Cyclin-dependent kinase 11A (Homo sapiens) (UniProt Q9UQ88); test: Inhibition of CDC2L2 at 3 uM
[7] = target: Insulin-like growth factor 1 receptor (Homo sapiens) (UniProt P08069); test: Inhibition of IGF1R at 3 uM
[8] = target: BDNF/NT-3 growth factors receptor (Homo sapiens) (UniProt Q16620); test: Inhibition of TRKB at 3 uM
[9] = target: Casein kinase I isoform delta (Homo sapiens) (UniProt P48730); test: Inhibition of CSNK1D at 3 uM
in vivo = conditions: Sprague-Dawley, rat, plasma, iv, 1 mg/kg
Rattus norvegicus = species on record: Rattus norvegicus; conditions: 3 uM
[10] = target: 5-hydroxytryptamine receptor 1A (Homo sapiens) (UniProt P08908); test: Inhibition of human 5HT1A receptor at 3 uM; how it was run: as §2
[11] = target: Serine/threonine-protein kinase 25 (Homo sapiens) (UniProt O00506); test: Inhibition of YSK1 at 3 uM
[12] = target: Serine/threonine-protein kinase B-raf (Homo sapiens) (UniProt P15056); test: Inhibition of BRAF at 3 uM
[13] = target: Protein kinase C delta type (Homo sapiens) (UniProt Q05655); test: Inhibition of PRKCD at 3 uM
[14] = target: Muscarinic acetylcholine receptor M2 (Homo sapiens) (UniProt P08172); test: Inhibition of human muscarinic M2 receptor at 3 uM; how it was run: as §2
[15] = target: Phosphatidylinositol 4,5-bisphosphate 3-kinase catalytic subunit delta isoform (Homo sapiens) (UniProt O00329); test: Inhibition of PIK3CD at 3 uM
[16] = target: Platelet-activating factor receptor (Homo sapiens) (UniProt P25105); test: Inhibition of human PAF at 3 uM
[17] = target: Calcium/calmodulin-dependent protein kinase kinase 1 (Homo sapiens) (UniProt Q8N5S9); test: Inhibition of CAMKK1 at 3 uM
[18] = target: Mitogen-activated protein kinase 7 (Homo sapiens) (UniProt Q13164); test: Inhibition of ERK5 at 3 uM; how it was run: as §1
[19] = target: Serine/threonine-protein kinase 10 (Homo sapiens) (UniProt O94804); test: Inhibition of LOK at 3 uM
[20] = target: Serine/threonine-protein kinase LATS2 (Homo sapiens) (UniProt Q9NRM7); test: Inhibition of LATS2 at 3 uM
[21] = target: Muscarinic acetylcholine receptor M1 (Homo sapiens) (UniProt P11229); test: Inhibition of human muscarinic M1 receptor at 3 uM; how it was run: as §2
Chain of Muscarinic acetylcholine receptor M1 (Homo sapiens) (P11229 whole entry): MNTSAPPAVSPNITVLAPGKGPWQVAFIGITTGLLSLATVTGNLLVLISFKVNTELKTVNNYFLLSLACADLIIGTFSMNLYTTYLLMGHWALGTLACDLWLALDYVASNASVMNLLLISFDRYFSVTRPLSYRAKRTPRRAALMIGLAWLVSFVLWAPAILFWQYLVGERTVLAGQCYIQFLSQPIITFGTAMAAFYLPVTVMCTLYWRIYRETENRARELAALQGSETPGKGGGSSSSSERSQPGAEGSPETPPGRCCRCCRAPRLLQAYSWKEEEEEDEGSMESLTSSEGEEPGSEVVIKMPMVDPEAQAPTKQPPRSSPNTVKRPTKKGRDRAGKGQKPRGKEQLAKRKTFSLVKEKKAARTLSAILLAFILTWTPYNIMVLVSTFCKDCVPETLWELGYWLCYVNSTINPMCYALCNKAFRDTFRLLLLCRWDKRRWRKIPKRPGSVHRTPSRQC

[22] = target: cGMP-dependent protein kinase 2 (Homo sapiens) (UniProt Q13237); test: Inhibition of PRKG2 at 3 uM
[23] = system: Epidermal growth factor receptor (Homo sapiens), P00533 [G719S]; test: Inhibition of EGFR G719S mutant at 3 uM; format: protein assay
[24] = system: eIF-2-alpha kinase GCN2 (Homo sapiens), Q9P2K8 [S808G]; test: Inhibition of GCN2 Kin.Dom.2,S808G mutant at 3 uM
[25] = target: Serine/threonine-protein kinase ULK2 (Homo sapiens) (UniProt Q8IYT8); test: Inhibition of ULK2 at 3 uM
Chain of Serine/threonine-protein kinase ULK2 (Homo sapiens) (Q8IYT8 whole entry): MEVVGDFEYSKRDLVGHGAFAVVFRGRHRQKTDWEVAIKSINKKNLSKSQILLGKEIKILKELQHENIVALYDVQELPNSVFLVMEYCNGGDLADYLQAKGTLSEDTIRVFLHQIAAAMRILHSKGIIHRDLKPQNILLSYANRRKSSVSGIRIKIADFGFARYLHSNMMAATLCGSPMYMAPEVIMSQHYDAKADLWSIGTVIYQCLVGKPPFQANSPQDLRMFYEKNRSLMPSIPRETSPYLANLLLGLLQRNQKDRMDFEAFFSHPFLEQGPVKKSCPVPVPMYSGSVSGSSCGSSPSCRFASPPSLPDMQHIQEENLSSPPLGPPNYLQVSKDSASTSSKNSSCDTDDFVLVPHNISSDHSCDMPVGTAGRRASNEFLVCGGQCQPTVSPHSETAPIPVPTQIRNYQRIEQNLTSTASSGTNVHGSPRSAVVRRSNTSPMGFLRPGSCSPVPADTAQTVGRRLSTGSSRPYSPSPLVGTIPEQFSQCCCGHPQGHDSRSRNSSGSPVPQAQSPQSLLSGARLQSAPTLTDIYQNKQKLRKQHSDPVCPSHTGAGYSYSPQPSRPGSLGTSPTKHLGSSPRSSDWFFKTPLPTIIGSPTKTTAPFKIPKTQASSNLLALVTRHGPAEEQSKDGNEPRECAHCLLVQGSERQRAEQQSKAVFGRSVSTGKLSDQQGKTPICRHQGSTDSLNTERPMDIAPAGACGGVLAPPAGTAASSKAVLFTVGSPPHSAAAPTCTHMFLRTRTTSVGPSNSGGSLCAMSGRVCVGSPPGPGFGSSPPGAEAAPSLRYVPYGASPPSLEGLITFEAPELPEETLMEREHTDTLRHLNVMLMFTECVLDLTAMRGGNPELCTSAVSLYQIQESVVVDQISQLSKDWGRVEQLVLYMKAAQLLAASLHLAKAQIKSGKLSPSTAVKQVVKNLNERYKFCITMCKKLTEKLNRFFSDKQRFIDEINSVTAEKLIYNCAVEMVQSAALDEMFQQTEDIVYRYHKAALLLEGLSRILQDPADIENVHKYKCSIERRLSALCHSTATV

[26] = target: D(1A) dopamine receptor (Homo sapiens) (UniProt P21728); test: Inhibition of human dopamine D1 receptor at 3 uM
[27] = target: Aurora kinase C (Homo sapiens) (UniProt Q9UQB9); test: Inhibition of AURKC at 3 uM
[28] = target: Bone morphogenetic protein receptor type-1B (Homo sapiens) (UniProt O00238); test: Inhibition of BMPR1B at 3 uM
[29] = target: Cyclin-dependent kinase 9 (Homo sapiens) (UniProt P50750); test: Inhibition of CDK9 at 3 uM
Chain of Cyclin-dependent kinase 9 (Homo sapiens) (P50750 whole entry): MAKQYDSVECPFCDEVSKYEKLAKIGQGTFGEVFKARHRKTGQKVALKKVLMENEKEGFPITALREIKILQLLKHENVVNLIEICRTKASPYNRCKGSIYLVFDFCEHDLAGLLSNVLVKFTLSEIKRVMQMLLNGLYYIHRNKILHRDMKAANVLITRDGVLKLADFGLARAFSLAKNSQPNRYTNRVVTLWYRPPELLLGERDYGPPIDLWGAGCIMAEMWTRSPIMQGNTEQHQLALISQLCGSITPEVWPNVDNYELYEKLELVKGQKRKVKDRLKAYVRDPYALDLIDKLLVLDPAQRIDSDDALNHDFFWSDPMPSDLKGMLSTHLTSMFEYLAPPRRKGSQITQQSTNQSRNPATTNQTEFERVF

[30] = target: Serine/threonine-protein kinase STK11 (Homo sapiens) (UniProt Q15831); test: Inhibition of LKB1 at 3 uM
[31] = system: Tyrosine-protein kinase ABL1 (Homo sapiens), P00519 [F317I]; test: Inhibition of ABL1 F317I mutant at 3 uM
[32] = target: Histamine H1 receptor (Homo sapiens) (UniProt P35367); test: Inhibition of human histamine H1 receptor at 3 uM
[33] = system: Proto-oncogene tyrosine-protein kinase receptor Ret (Homo sapiens), P07949 [V804M]; test: Inhibition of RET V804M mutant at 3 uM
Chain of Proto-oncogene tyrosine-protein kinase receptor Ret (Homo sapiens), P07949 [V804M] (P07949 whole entry V804M): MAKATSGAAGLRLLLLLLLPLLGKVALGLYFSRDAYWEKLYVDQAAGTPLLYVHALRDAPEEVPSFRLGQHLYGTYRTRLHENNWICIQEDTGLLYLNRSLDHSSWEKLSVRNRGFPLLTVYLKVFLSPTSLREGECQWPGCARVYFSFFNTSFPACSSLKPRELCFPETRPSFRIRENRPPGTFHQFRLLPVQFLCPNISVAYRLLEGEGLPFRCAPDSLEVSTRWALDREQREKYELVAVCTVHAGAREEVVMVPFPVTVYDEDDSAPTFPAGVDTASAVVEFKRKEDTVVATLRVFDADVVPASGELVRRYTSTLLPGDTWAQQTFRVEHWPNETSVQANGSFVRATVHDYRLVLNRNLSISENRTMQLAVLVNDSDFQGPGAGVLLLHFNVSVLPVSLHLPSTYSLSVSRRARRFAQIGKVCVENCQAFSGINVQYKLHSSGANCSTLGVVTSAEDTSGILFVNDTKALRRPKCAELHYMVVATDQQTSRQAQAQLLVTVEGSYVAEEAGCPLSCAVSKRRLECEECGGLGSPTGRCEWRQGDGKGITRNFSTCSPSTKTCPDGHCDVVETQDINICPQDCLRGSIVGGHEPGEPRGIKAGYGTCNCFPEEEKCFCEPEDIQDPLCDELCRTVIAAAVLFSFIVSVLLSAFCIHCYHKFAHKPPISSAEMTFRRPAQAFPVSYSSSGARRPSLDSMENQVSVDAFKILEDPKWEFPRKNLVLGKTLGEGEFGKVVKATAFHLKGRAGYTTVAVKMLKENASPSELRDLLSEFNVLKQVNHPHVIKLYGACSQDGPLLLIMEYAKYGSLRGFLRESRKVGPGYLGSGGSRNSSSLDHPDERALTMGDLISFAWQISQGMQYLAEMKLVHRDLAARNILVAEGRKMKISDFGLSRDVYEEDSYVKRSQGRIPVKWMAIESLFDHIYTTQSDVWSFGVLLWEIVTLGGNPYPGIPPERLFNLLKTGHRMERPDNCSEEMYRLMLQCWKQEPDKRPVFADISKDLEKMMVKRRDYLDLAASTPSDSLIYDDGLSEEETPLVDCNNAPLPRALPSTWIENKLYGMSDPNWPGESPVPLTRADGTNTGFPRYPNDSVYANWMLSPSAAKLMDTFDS

[34] = target: Serine/threonine-protein kinase DCLK1 (Homo sapiens) (UniProt O15075); test: Inhibition of DCAMKL1 at 3 uM
[35] = target: Ephrin type-B receptor 2 (Homo sapiens) (UniProt P29323); test: Inhibition of EPHB2 at 3 uM; how it was run: as §1
[36] = target: Death-associated protein kinase 3 (Homo sapiens) (UniProt O43293); test: Inhibition of DAPK3 at 3 uM
[37] = target: Serine/threonine-protein kinase BRSK2 (Homo sapiens) (UniProt Q8IWQ3); test: Inhibition of BRSK2 at 3 uM
[38] = target: Epidermal growth factor receptor (Homo sapiens) (UniProt P04626+P00533+Q15303+P21860); test: Inhibition of EGFR S752-I759del mutant at 3 uM; format: protein assay; how it was run: as §1
[39] = target: High affinity nerve growth factor receptor (Homo sapiens) (UniProt P04629); test: Inhibition of TRKA at 3 uM
[40] = target: Serine/threonine-protein kinase TAO3 (Homo sapiens) (UniProt Q9H2K8); test: Inhibition of TAOK3 at 3 uM
[41] = Half life in Sprague-Dawley rat at 1 mg/kg, iv; conditions: in vivo
hERG (KCNH2) = hERG (KCNH2) (Homo sapiens, UniProt Q12809); test: Inhibition of human ERG at 3 uM; how it was run: as §2
Chain of hERG (KCNH2) (Q12809 whole entry, canonical isoform): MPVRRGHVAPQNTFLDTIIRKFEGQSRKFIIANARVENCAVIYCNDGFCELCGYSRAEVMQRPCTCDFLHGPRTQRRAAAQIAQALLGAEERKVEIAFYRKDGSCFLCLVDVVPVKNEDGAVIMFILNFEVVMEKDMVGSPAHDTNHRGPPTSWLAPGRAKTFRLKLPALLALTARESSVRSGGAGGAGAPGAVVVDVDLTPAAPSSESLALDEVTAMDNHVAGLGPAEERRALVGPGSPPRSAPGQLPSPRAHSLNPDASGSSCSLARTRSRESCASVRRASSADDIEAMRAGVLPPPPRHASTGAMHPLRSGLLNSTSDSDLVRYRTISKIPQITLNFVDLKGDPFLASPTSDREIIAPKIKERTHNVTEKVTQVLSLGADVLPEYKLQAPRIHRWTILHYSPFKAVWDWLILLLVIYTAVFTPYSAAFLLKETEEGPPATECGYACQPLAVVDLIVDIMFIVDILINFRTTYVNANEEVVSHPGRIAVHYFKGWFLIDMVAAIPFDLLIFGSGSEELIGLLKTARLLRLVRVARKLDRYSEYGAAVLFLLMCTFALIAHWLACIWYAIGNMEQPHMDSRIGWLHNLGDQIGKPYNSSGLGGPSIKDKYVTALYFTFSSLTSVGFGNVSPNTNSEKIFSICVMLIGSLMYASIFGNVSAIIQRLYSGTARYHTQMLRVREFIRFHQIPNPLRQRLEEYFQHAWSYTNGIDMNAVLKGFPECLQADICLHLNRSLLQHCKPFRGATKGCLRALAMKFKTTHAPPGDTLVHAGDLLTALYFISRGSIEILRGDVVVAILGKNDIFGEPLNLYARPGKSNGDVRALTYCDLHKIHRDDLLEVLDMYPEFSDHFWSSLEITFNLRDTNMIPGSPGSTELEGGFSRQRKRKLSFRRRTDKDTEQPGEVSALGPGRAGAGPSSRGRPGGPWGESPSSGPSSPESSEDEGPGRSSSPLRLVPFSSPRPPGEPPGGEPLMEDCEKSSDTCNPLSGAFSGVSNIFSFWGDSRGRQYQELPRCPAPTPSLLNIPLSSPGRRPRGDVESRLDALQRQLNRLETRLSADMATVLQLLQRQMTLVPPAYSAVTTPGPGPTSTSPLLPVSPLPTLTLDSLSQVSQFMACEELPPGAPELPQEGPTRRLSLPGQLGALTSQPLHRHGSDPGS

[42] = target: Phosphatidylinositol 4,5-bisphosphate 3-kinase catalytic subunit gamma isoform (Homo sapiens) (UniProt P48736); test: Inhibition of PIK3CG at 3 uM

CN(C)CCOc1cc(-c2cn[nH]c2)ccc1NC(=O)C1COc2ccccc2O1 (stereo not given) [SR-3677]
17%: inhibition [26]
6%: inhibition [10] | inhibition [21]
22%: inhibition (Rattus norvegicus)
< 10%: inhibition [1] | inhibition [2] | inhibition [3] | inhibition [4] | inhibition [6] | inhibition [7] | inhibition [8] | inhibition [9] | inhibition [11] | inhibition [12] | inhibition [13] | inhibition [15] | inhibition [17] | inhibition [18] | inhibition [19] | inhibition [22] | inhibition [23] | inhibition [24] | inhibition [25] | inhibition [27] | inhibition [28] | inhibition [29] | inhibition [30] | inhibition [31] | inhibition [33] | inhibition [34] | inhibition [35] | inhibition [36] | inhibition [37] | inhibition [38] | inhibition [39] | inhibition [40] | inhibition [42]
-1%: inhibition [5]
-4%: inhibition [16]
7%: inhibition [32]
4%: inhibition [14]
31%: inhibition at 3 µM (hERG (KCNH2))
0.7 µM·h: AUC (in vivo)
48 min: half-life [41]
88%: inhibition [20]
